Screening data (PubChem BioAssay)
Shown is part of a subset that was picked to be rich in hits.
AP ELISA ortho: alternative pathway complement inhibition, orthogonal assay; AID 1235; inhibition, % at 5 µM; 62,000 compounds, 0.08% hits; Human serum alternative complement pathway, LPS-coated ELISA, C3 deposition; tested in compound mixtures;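 active = inhibition above 30% in each of the two pooled mixtures holding the compound, so the lower value exceeds 30%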;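 note: 0% = serum in Mg-EGTA without compound and 100% = EDTA serum blank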
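Test system – human serum alternative complement pathway, C3 deposition on LPS-coated wells · Buffer or medium – diluted human serum in Mg2+-EGTA GVB++ · Compound dosing – 5 µM each compound, pools of ten, 50 µM per pool · Schedule – 1 h serum-compound exposure at 37 °C · Measured by – Anti-C3 ELISA, OD 450 nm · Read-out basis – percent inhibition of C3 deposition onto LPS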
Ec RNAP inh: Escherichia coli RNA polymerase inhibition; E. coli RNA polymerase, fluorescence transcription assay; AID 559; 62,000 compounds, 0.2% hits; inhibition, %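 (tested at 10 µM)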; in the data active = inhibition above about 20%;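 note: 0% = enzyme without compound and 100% = no enzyme blank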
tolC growth inh: blocks growth of E. coli BW25113 tolC mutant. AID 573. 65,000 compounds, 2.2% hits. growth inhibition, % at 10 µM (by protocol). OD615;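 active = growth inhibition at or above a cutoff equal to the mean over every tested compound plus 3 SD, cut at about 60% in these data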;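 note: growth measured after 20 h incubation at 37 °C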
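Test system: E. coli BW25113 ΔtolC::kan bacteria | Medium: Kanamycin-containing LB broth (50 µg/mL) | Dosing: One dose of 10 µM final | Times: 20 h incubation with compound, 37 °C | Detection: Optical density read at 615 nm | Read-out basis: Percent growth inhibition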
BAP1 inh: inhibitors of human BAP1 deubiquitinase | Q92560 | recombinant BAP1, Ub-AMC hydrolysis fluorescence kinetic; active compounds read low | calls only at 20 µM | 72,000 compounds, 0.48% hits;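 active = activity remaining at or below 50% of control, provided the compound also passes the data quality filters; inactive = the rest, including low values that fail the filters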;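 note: 100% = DMSO wells rate and 0% = substrate alone blank rate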
Target sequence (Q92560 whole entry, looked up): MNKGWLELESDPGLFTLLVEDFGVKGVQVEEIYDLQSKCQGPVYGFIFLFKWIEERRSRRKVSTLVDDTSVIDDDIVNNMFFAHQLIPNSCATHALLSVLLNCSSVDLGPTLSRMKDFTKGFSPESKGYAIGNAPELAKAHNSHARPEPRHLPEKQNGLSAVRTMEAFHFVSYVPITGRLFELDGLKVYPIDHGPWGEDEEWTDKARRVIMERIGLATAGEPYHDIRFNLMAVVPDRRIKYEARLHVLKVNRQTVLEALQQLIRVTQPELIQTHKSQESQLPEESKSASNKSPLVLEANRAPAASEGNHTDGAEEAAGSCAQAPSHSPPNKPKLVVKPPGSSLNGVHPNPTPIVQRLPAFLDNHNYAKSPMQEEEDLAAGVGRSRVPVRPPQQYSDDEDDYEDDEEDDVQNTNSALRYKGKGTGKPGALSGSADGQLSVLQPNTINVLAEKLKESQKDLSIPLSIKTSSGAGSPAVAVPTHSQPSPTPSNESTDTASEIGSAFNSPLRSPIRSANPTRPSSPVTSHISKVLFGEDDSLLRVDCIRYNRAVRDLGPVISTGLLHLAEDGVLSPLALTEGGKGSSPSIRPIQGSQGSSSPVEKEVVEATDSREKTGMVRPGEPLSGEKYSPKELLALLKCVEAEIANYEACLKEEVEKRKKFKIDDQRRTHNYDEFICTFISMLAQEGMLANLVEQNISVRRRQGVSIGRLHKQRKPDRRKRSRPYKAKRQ
MMP-13 inhibitor: blocks human MMP13 activity; P45452; MMP-13 fTHP FRET cleavage, Mca fluorescence; inhibition, % at 4 µM; 65,000 compounds, 0.07% hits;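 active = inhibition above the mean of compound-free control plate wells plus 3 SD, cut at about 14% in these data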;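 note: 0% = DMSO wells and 100% = wells with reference MMP-13 inhibitor after basal subtraction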
E coli WT exp: blocks growth of wild type E. coli BW25113 | OD600 absorbance | growth inhibition, % at 100 µM | 98,000 compounds, 0.15% hits;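 active = growth inhibition above about 50% at one test dose, limit read from the data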;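 note: growth measured after 20 h incubation at 37 °C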
* marks the source's active call; other numbers are inactive results; i = inactive; . = not tested or not shown.

SMILES | AP ELISA ortho | Ec RNAP inh | tolC growth inh | BAP1 inh | MMP-13 inhibitor | E coli WT exp
O=C(Nc1ccccc1)N1CCCC(c2nc(-c3ccc(F)cc3)no2)C1 (centres undefined) | . | . | . | . | . | -14
Cc1ccc(C)n1-n1cnc2sc(-c3ccccc3)cc2c1=O | 10 | 2 | 88* | i | 2 | -15
C=C(C)COc1ccc(-c2n[nH]c(C)c2Oc2ccccc2OC)c(O)c1 | -5 | 6 | 88* | i | 0 | 9
CN(Cc1ccccc1)S(=O)(=O)c1ccc(C(=O)Nc2nnc(C3CC3)o2)cc1 | 21 | 4 | 100* | i | -1 | -1
CCC1CCCCN1S(=O)(=O)c1ccc2c(c1)CCN2C(=O)C1CCC1 (centres undefined) | 10 | 1 | 84* | i | 4 | -6
Cc1nc2nc(-c3ccco3)[nH]n2c(=O)c1Cc1ccccc1 | 5 | 4 | 72* | i | -26 | 2
COCCOC(=O)C(C#N)c1nc2ccccc2nc1N1CCN(Cc2ccccc2)CC1 (centres undefined) | 8 | 11 | 8 | i | -17 | -3
Cc1ccc2nc(NC(=O)CN(C)S(=O)(=O)c3cccc4nsnc34)sc2c1 | -3 | 8 | -16 | i | -8 | 1
COc1ccc(C2(O)CC3CCC(C2)N3c2cc(C)nc(-c3ccccc3)n2)cc1 (centres undefined) | 14 | 2 | 87* | i | -3 | 2
Cn1ncc2c(Nc3ccc4ccccc4c3)ncnc21 | 2 | 21* | 8 | i | 5 | -8
CC(=O)Nc1nnc(-c2ccc3c(c2)CCCC3)o1 | 25 | 5 | 2 | i | -9 | 4
N=c1c2c(n(Cc3ccc(Cl)c(Cl)c3)c3c1CCC3)CCCC2 | 2 | 3 | 100* | i | -1 | 24
C=C(C)COc1ccc(-c2[nH]ncc2Oc2ccccc2OCC)c(O)c1 | 1 | 5 | 100* | i | -5 | 9
O=C(Nc1nncs1)C1COc2ccccc2O1 (centres undefined) | 13 | 6 | -3 | i | 1 | -12
COC(=O)CSC1=C(C#N)C(c2sccc2C)CC(=O)N1 (centres undefined) | . | . | -14 | i | 4 | .
COc1ccccc1N1CCN(CC(O)COc2ccc(C(C)C)c(C)c2)CC1 (centres undefined) | . | . | . | i | . | .
COc1ccc(-c2cnc(SCC(=O)Nc3cc(C)on3)n2Cc2ccco2)cc1 | 26 | -2 | 80* | i | 3 | -13
CCOc1ccccc1OCCCCCc1c(C)n[nH]c1C | -1 | 3 | 42 | i | -2 | 7
CCOC(=O)c1cnc(-n2nc(C)cc2C)nc1NCCc1ccccc1 | 11 | 7 | 100* | i | -9 | 2
Cc1cnc(NC(=O)CSc2ncc(-c3ccccc3)n2Cc2ccco2)s1 | 13 | 3 | 10 | i | -4 | 2
O=C(CCCCCN1C(=O)c2ccccc2C1=O)NCc1ccccc1 | . | . | . | i | . | .
O=C(c1nn2c(c1Cl)NC(c1cccs1)CC2C(F)(F)F)N1CCN(C(c2ccccc2)c2ccccc2)CC1 (centres undefined) | . | . | . | i | . | .
O=C(NCCc1ccccc1)c1nc2c(nnn2Cc2ccccc2Cl)c(=O)[nH]1 | -3 | 2 | 97* | i | -2 | -14
COc1ccc(-c2cc(C(=O)N3CCCc4ccccc43)no2)cc1 | -2 | -2 | 63* | i | 4 | -17
Cc1nn(-c2ccccc2)c(Cl)c1C(=O)Nc1nnc(C2CCCC2)s1 | 29 | 5 | 100* | i | 0 | -22
SMILES | AP ELISA ortho | Ec RNAP inh | tolC growth inh | BAP1 inh | MMP-13 inhibitor | E coli WT exp
CCN1C(=O)NC(c2ccccc2[N+](=O)[O-])C(C(=O)OC2CCCCC2)=C1C (centres undefined) | . | . | . | i | . | .
CC1CCCC(C)N1C(=O)CN1C(=O)C(C)(C)Oc2ccc(C(=O)NC3CCCCC3)cc21 (centres undefined) | 10 | 9 | 84* | . | -6 | 0
CCOC(=O)c1c(-c2cccs2)csc1NC(=O)CN1CC(C)OC(C)C1 (centres undefined) | 7 | 7 | 68* | i | -1 | -15
Cc1cc(=O)[nH]c(N2CCN(Cc3ccccc3)CC2)n1 | 17 | 6 | -3 | i | 2 | 2
COc1ccccc1-n1c(=O)oc2ccc(Cl)cc2c1=O | 6 | 5 | 100* | i | -6 | 46
Cc1cccc(N2CCN(C(=O)CCn3c(=O)[nH]c4ccccc4c3=O)CC2)c1C | 12 | 5 | 12 | i | 1 | -7
Cc1nn(-c2nc3ccccc3n2Cc2ccccc2)c2c1C(=O)CC(C)(C)C2 | -5 | 8 | 91* | i | 0 | -17
